This is an account of results in PMC12039533 (Journal of Food and Drug Analysis, 2025).

The target of one assay is T1, FLT3 (Homo sapiens, UniProt P36888).
T1 sequence (P36888 27-993): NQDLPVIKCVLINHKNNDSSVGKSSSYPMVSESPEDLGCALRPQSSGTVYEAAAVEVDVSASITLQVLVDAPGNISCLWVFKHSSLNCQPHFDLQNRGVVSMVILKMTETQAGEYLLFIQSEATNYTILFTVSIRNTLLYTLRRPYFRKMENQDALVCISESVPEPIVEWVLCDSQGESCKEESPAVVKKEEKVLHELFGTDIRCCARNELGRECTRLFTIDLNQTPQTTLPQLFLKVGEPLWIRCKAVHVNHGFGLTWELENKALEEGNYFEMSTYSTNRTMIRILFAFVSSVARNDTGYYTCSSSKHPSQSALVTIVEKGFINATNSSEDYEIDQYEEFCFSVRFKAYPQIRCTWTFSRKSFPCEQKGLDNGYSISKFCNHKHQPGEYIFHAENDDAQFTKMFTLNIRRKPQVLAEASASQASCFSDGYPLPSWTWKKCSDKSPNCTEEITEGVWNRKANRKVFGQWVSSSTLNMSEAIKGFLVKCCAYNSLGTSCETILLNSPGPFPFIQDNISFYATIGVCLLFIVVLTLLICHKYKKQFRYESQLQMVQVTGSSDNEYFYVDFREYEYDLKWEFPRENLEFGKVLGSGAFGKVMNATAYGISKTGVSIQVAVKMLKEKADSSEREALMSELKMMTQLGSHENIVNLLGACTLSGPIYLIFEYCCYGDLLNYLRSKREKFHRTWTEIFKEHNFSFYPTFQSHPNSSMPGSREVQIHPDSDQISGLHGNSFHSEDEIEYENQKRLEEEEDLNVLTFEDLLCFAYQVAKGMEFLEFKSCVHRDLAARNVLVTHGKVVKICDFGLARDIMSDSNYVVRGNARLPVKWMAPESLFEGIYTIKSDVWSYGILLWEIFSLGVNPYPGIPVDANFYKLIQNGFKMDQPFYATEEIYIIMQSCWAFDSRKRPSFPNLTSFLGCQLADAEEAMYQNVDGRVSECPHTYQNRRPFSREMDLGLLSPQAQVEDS
Briefly: HTRF KinEASE in vitro kinase assay. In kind it is biochemical. In general terms: In TR-FRET formats the signal depends on donor and acceptor labels being close together.

The target in another assay is SRPK1 (Homo sapiens, UniProt Q96SB4). Briefly: HTRF KinEASE in vitro kinase assay. Type of assay: biochemical. A digest of the protocol: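 Kinase activity was measured with the HTRF KinEASE STK/TK kit, and the TR-FRET signal was read on a multilabel microplate reader. Percent inhibition was calculated from the signal, and the IC50 was derived from these inhibition rates.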
Sequence of SRPK1 (Q96SB4 whole entry): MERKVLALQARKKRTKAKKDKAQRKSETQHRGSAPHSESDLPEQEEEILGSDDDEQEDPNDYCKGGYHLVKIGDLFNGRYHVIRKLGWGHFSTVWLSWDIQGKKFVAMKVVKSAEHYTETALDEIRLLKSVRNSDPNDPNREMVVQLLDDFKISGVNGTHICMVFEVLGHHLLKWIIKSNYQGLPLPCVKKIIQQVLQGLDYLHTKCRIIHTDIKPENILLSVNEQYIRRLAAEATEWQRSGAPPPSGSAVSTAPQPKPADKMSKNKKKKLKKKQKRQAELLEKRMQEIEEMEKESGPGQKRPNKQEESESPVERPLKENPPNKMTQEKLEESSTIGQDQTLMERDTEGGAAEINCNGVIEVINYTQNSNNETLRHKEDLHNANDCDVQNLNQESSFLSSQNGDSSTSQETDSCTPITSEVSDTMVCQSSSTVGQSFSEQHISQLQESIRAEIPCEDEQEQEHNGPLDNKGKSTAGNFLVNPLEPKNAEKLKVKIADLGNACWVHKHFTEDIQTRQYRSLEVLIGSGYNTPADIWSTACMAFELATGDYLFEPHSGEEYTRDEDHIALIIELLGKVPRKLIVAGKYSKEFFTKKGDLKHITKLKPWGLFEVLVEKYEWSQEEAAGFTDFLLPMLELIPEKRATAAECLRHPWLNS

Take `COc1cc(O)c(CC=C(C)C)c(O)c1C(=O)/C=C/c1ccc(O)cc1` [XN, Xanthohumol]: the values for the half-maximal inhibitory concentration (IC50) on FLT3 and at SRPK1 were 1510 ± 440 nM and 370 ± 150 nM, respectively.
